The test system of assay [1] is MCF7. Put plainly: Antiproliferative activity against human MCF7 cells after 72 hrs relative to 1-alpha,25-(OH)2-D3. Type of assay: functional. The procedure, abridged:
(§1)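 MCF-7 breast cancer cells (ATCC) incubated 72 h with a range of concentrations of analogues, reference 1α,25-(OH)2-D3 or vehicle. Proliferation read as [3H]thymidine incorporation.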

Assay [2] has as its target T1, Vitamin D-binding protein (Homo sapiens) (UniProt P02774).
T1 sequence (whole entry): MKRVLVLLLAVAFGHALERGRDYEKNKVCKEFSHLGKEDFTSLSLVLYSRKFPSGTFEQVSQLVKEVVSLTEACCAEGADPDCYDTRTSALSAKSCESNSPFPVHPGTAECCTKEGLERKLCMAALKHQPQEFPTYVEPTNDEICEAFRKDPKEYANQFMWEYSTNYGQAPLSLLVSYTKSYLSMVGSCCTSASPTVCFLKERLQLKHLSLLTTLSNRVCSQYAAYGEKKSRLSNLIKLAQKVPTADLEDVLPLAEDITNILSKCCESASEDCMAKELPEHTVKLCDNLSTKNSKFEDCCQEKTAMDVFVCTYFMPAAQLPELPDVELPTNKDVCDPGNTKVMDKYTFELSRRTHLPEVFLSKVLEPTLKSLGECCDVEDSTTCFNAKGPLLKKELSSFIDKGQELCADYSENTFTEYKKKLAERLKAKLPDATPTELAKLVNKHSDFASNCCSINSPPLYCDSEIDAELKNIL
The assay can be described thus: Binding affinity to human DBP relative to 1-alpha,25-(OH)2-D3.

Assay [3] addresses T2, Vitamin D3 receptor (Sus scrofa) (UniProt A3RGC1).
T2 sequence (whole entry): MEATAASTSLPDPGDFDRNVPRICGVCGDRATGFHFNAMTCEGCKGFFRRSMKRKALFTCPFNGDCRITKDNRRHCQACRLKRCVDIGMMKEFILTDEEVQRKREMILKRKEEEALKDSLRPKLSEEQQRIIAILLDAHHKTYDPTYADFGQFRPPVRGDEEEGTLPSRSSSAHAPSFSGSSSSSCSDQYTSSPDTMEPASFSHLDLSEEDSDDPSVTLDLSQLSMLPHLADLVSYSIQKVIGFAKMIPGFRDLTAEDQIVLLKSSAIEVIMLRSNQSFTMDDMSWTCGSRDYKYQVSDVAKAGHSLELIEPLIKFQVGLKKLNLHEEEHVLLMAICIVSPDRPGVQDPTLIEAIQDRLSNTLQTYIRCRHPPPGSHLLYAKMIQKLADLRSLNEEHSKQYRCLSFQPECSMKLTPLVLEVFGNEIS
The assay can be described thus: Displacement of [3H]1-alpha,25-(OH)2-D3 from VDR in pig intestinal mucosa relative to 1-alpha,25-(OH)2-D3. Type of assay: tissue-based. The procedure, abridged:
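Competitive binding using high-speed supernatant of intestinal mucosa homogenates from normal pigs, competing against [3H]-1α,25-(OH)2-D3. Relative affinity taken from the concentration displacing 50% of tracer, with 1α,25-(OH)2-D3 set at 100%.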
A general note: In a radioligand displacement assay an active substance lowers the binding of a labelled ligand.

Assay [4] concerns MCF7. Put plainly: Antiproliferative activity against human MCF7 cells at 1 uM after 72 hrs relative to 1-alpha,25-(OH)2-D3. Type of assay: functional. Conditions: MCF7, 72 h. The procedure, abridged:
as §1

Turning to `C[C@H](CCCC(C)(C)O)[C@H]1CC[C@H]2C(/C=C\C3=C[C@@H](O)[C@@H](O)[C@@H](O)C3)=CCC[C@]12C`, the Activity in the assay on MCF7 [1] is 0%; in assay [2], 7%; in assay [3], below 0.1%.
Regarding `C[C@H](CCCC(C)(C)O)[C@H]1CC[C@H]2C(/C=C\C3=C[C@H](O)[C@@H](O)[C@H](O)C3)=CCC[C@]12C`, the Activity with MCF7 [1] was 0%; in assay [2] it was 2%; in assay [3], below 0.1%.
In general, inhibition refers to the relative decrease from the control value, in per cent. A low value points to a weak effect. Regarding `C[C@H](CCCC(C)(C)O)[C@H]1CC[C@H]2C(/C=C\C3=C[C@@H](O)[C@H](O)[C@H](O)C3)=CCC[C@]12C`, the Activity in the assay on MCF7 [1] amounted to 6%; in assay [2], 8%; in assay [3] it was 2%. Also, testing at 1 µM with MCF7 [4] gave an inhibition of 70%.
With `C[C@H](CCCC(C)(C)O)[C@H]1CC[C@H]2C(/C=C\C3=C[C@@H](O)[C@@H](O)[C@H](O)C3)=CCC[C@]12C`, the Activity stood at 2% in the assay on MCF7 [1], 4% in assay [2] and 0.2% in assay [3].

(Values after ChEMBL document CHEMBL1147961, “Synthesis and biological evaluation of new 6-s-cis locked 1,2,25-trihydroxyprevitamin D3 analogues” (2007).)
